Measured values taken from ChEMBL document CHEMBL1153546, “Pharmacokinetics of telbivudine in subjects with various degrees of renal impairment” (Antimicrob Agents Chemother, 2007).

Legend:
[1] = Plasma clearance in patient with severe renal impairment at 200 mg, po administered as single dose; format: ADME, organism-based; settings: human
How it was run: (§1)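 Apparent total oral plasma clearance (CL/F) = dose/AUC0-∞. AUC was obtained noncompartmentally from plasma LC-MS/MS concentrations sampled up to 48 h after a single oral dose.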

[2] = Initial decline half life in patient with moderate renal impairment at 400 mg, po administered as single dose; format: ADME, organism-based; settings: human, in vivo, read-out: alphat1/2 (converted)
How it was run: (§2)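 Half-lives came from noncompartmental analysis of plasma LC-MS/MS concentrations over 48 h after a single oral dose. Terminal and initial-decline t1/2 were calculated as 0.693/k, with each rate constant derived by stripping and linear regression.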

[3] = Elimination half life in patient with moderate renal impairment at 400 mg, po administered as single dose; format: ADME, organism-based; settings: human, in vivo, read-out: beta t1/2 (converted); how it was run: as §2
[4] = Cmax in patient with moderate renal impairment at 400 mg, po administered as single dose; format: ADME, organism-based; set-up: dose 400 mg, route oral; settings: human, in vivo
How it was run: (§3)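 Plasma telbivudine after one oral dose, sampled predose through 48 h and quantified by validated LC-MS/MS (LLOQ 10 ng/ml, transition 243.0→127.1 m/z). Cmax was read directly from the observed concentration-time data.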

[5] = Terminal half life in healthy human at 200 to 800 mg/day administered as single dose; format: ADME, organism-based; settings: in vivo, read-out: beta t1/2 (converted)
[6] = Renal clearance in patient with mild renal impairment at 600 mg, po administered as single dose; format: ADME, organism-based, Kidney; settings: human, in vivo, read-out: CL_renal (converted)
How it was run: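 Renal clearance = Au0-t/AUC0-t, where Au0-t is the cumulative unchanged drug in urine collected over 0–48 h. Plasma and urine were assayed by validated HPLC-MS/MS after a single oral dose.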

[7] = Initial decline half life in patient with severe renal impairment at 200 mg, po administered as single dose; format: ADME, organism-based; settings: human, in vivo, read-out: alphat1/2 (converted); how it was run: as §2
[8] = Plasma clearance in patient with moderate renal impairment at 400 mg, po administered as single dose; format: ADME, organism-based; settings: human; how it was run: as §1
Homo sapiens [9] = test: Dialytic clearance in patient with end-stage renal disease at 200 mg, po administered as single dose 2 hrs before dialysis; format: ADME, organism-based; settings: in vivo
How it was run: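 Dose given 2 h before a 3.5–4 h hemodialysis session. Paired pre- and postdialyzer plasma samples were taken at start, mid and end of dialysis. CLHD = [(QA×CA) – (QV×CV)]/CA, where QA and QV are dialyzer inflow and outflow blood rates and CA and CV are the paired concentrations.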

[10] = Tmax in human with normal renal function at 600 mg, po administered as single dose; format: ADME, organism-based; settings: in vivo
How it was run: (§4)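 Single oral dose. Plasma was frozen at –20°C. Assay by validated HPLC-MS/MS (LLOQ 10 ng/ml, calibration 10–5,000 ng/ml, m/z 243.0→127.1). Tmax was read directly from the concentration-time data, with noncompartmental analysis.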

Homo sapiens [11] = test: Plasma clearance in human with normal renal function at 600 mg, po administered as single dose; format: ADME, organism-based; settings: in vivo; how it was run: as §1
[12] = Mean cumulative urine excretion level in patient with mild renal impairment at 600 mg, po administered as single dose; format: ADME, organism-based; settings: human, read-out: Activity
How it was run: (§5)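 Urine collected at –2 to 0 h predose and at 0–4, 4–8, 8–12, 12–24 and 24–48 h after a single oral dose. Unchanged telbivudine measured by validated HPLC-MS/MS (LLOQ 30 ng/ml, calibration 30–5,000 ng/ml), and amounts were summed cumulatively.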

[13] = Mean cumulative urine excretion level in human with normal renal function at 600 mg, po administered as single dose; format: ADME, organism-based; settings: read-out: Activity; how it was run: as §5
[14] = Plasma clearance in patient with mild renal impairment at 600 mg, po administered as single dose; format: ADME, organism-based; settings: human; how it was run: as §1
[15] = Cmax in patient with severe renal impairment at 200 mg, po administered as single dose; format: ADME, organism-based; set-up: dose 200 mg, route oral; settings: human, in vivo; how it was run: as §3
[16] = Elimination half life in human with normal renal function at 600 mg, po administered as single dose; format: ADME, organism-based; settings: in vivo, read-out: beta t1/2 (converted); how it was run: as §2
Hepatitis B virus [17] = test: Antiviral activity against HBV in HBeAg-positive patient with chronic viral infection assessed as log reduction of serum viral DNA copies/ml at 60 mg/day after 6 to 12 weeks; format: functional
[18] = AUC (0 to t) in patient with end-stage renal disease at 200 mg, po administered as two single doses within 2 hrs of after completion of dialysis separated by 1 week washout period; format: ADME, organism-based; settings: human, plasma
How it was run: (§6)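 Single oral telbivudine dose. Heparinized blood was drawn predose and up to 48 h postdose, with extra paired dialyzer samples for predialysis dosing. Plasma was stored at –20°C and assayed by validated HPLC-MS/MS (LLOQ 10 ng/ml, range 10–5,000 ng/ml). Noncompartmental analysis: AUC0-t by linear trapezoidal rule to last measurable concentration; AUC0-∞ = AUC0-t + Ct/kel.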

[19] = AUC (0 to t) in patient with end-stage renal disease at 200 mg, po disease as two single doses 2 hrs before dialysis separated by 1 week washout period; format: ADME, organism-based; settings: human, plasma; how it was run: as §6
[20] = AUC (0 to infinity) in patient with severe renal impairment at 200 mg, po administered as single dose; format: ADME, organism-based; set-up: dose 200 mg, route oral, time infinity; settings: human, plasma; how it was run: as §6
[21] = AUC (0 to t) in patient with moderate renal impairment at 400 mg, po administered as single dose; format: ADME, organism-based; settings: human, plasma; how it was run: as §6
[22] = Tmax in patient with severe renal impairment at 200 mg, po administered as single dose; format: ADME, organism-based; settings: human, in vivo; how it was run: as §4
[23] = Initial decline half life in patient with end-stage renal disease at 200 mg, po administered as two single doses within 2 hrs of after completion of dialysis separated by 1 week washout period; format: ADME, organism-based; settings: human, in vivo, read-out: alphat1/2 (converted); how it was run: as §2
[24] = AUC (0 to infinity) in patient with end-stage renal disease at 200 mg, po administered as two single doses within 2 hrs of after completion of dialysis separated by 1 week washout period; format: ADME, organism-based; set-up: dose 200 mg, time infinity, route oral; settings: human, plasma; how it was run: as §6
[25] = Cmax in patient with end-stage renal disease at 200 mg, po administered as two single doses 2 hrs before dialysis separated by 1 week washout period; format: ADME, organism-based; set-up: dose 200 mg, route oral; settings: human, in vivo; how it was run: as §3
[26] = Cmax in patient with end-stage renal disease at 200 mg, po administered as two single doses within 2 hrs of after completion of dialysis separated by 1 week washout period; format: ADME, organism-based; set-up: dose 200 mg, route oral; settings: human, in vivo; how it was run: as §3
Hepatitis B virus [27] = test: Antiviral activity against HBV in HBeAg-positive patient with chronic viral infection assessed as log reduction of serum viral DNA copies/ml at 60 mg/day after 4 weeks; format: functional
[28] = Elimination half life in patient with end-stage renal disease at 200 mg, po administered as two single doses within 2 hrs of after completion of dialysis separated by 1 week washout period; format: ADME, organism-based; settings: human, in vivo, read-out: beta t1/2 (converted); how it was run: as §2

SMILES: Cc1cn([C@@H]2C[C@@H](O)[C@H](CO)O2)c(=O)[nH]c1=O [TELBIVUDINE]
- CL/F [1]: 118 mL/min
- half-life [2]: 3.82 h
- half-life [3]: 31.2 h
- Cmax [4]: 2.8 µg/mL
- half-life [5]: 40 h
- CL renal [6]: 83.3 mL/min
- half-life [7]: 4.5 h
- CL/F [8]: 227 mL/min
- CL (Homo sapiens [9]): 13.3 L/h
- Tmax [10]: 4 h
- CL (Homo sapiens [11]): 7.6 L/h
- dose excreted [12]: 23.6%
- dose excreted [13]: 31.5%
- CL/F [14]: 345 mL/min
- Cmax [15]: 1.6 µg/mL
- half-life [16]: 20.5 h
- Activity (Hepatitis B virus [17]): 6 mL⁻¹
- AUC(0-t) [18]: 41.8 µg·h/mL
- AUC(0-t) [19]: 26.5 µg·h/mL
- AUC(0-inf) [20]: 32.5 µg·h/mL
- AUC(0-t) [21]: 30.1 µg·h/mL
- Tmax [22]: 4 h
- half-life [23]: 4.87 h
- AUC(0-inf) [24]: 67.4 µg·h/mL
- Cmax [25]: 1.2 µg/mL
- Cmax [26]: 2.1 µg/mL
- Activity (Hepatitis B virus [27]): 3.6 mL⁻¹
- half-life [28]: 37.9 h
